≈ marks a conversion by molar mass, not a printed value.
How the values were obtained:
Cytochrome P450 2C19 = Cytochrome P450 2C19 (Homo sapiens, UniProt P33261); test: Inhibition of CYP2C19 (unknown origin); format: ADME
Method in brief: (§1)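 Each CYP isoform screened for inhibition at a single test concentration of 10 μM.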

[1] = AUC (0 to last) in Beagle dog at 2 mg/kg,po; format: ADME, organism-based, Canis lupus familiaris; parameters: time 0 - last, dose 2 mg/kg, route po; conditions: in vivo
[2] = tested on: Mycobacterium tuberculosis; test: Antimycobacterial activity against drug-sensitive Mycobacterium tuberculosis assessed as mycobacterial growth inhibition; format: functional
[3] = molecular target: Voltage-gated inwardly rectifying potassium channel KCNH2 (Homo sapiens, UniProt Q12809); test: Inhibition of human ERG; format: toxicity
[4] = AUC (0 to last) in Sprague-Dawley rat at 5 mg/kg,po; format: ADME, organism-based; parameters: time 0 - last, dose 5 mg/kg, route po; conditions: in vivo
[5] = Efflux ratio of apparent permeability across basolateral to apical over apical to basolateral membrane in dog MDCK cells; format: ADME, cell-based, Canis lupus familiaris
[6] = Clearance in Beagle dog at 0.5 mg/kg,iv; format: ADME, organism-based, Canis lupus familiaris; conditions: in vivo
Method in brief: (§2)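 Beagle dogs. Single iv dose of 0.5 mg/kg. Clearance and half-life are derived from plasma concentration-time data.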

[7] = Drug concentration in Sprague-Dawley rat lung at 5 mg/kg,po measured after 96 hrs; format: ADME, organism-based; conditions: read-out: Ct
Method in brief: (§3)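 Tissue distribution study in CD-1 mice (6.25 mg/kg oral) and SD rats (5.0 mg/kg oral). Lung concentration (ng/g) and plasma concentration (ng/mL) measured 96 h after dosing. Lung/plasma ratio is lung concentration divided by plasma concentration.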

[8] = Cmax in mouse at 6.25 mg/kg,po; format: ADME, organism-based; parameters: dose 6.25 mg/kg, route po; conditions: in vivo
[9] = tested on: Mycobacterium tuberculosis; test: Antimycobacterial activity against Mycobacterium tuberculosis H37Rv assessed as mycobacterial growth inhibition by low oxygen recovery assay; format: functional
Method in brief: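 M. tuberculosis H37Rv under hypoxic conditions, low-oxygen recovery assay (LORA) following Cho et al. Read-out is MIC.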

[10] = Apparent permeability across basolateral side to apical side in dog MDCK cells; format: ADME, cell-based, Canis lupus familiaris
Cytochrome P450 2C9 = Cytochrome P450 2C9 (Homo sapiens, UniProt P11712); test: Inhibition of CYP2C9 (unknown origin); format: ADME; method in brief: as §1
[11] = Toxicity in Sprague-Dawley rat assessed as death at 200 mg/kg,po measured after 14 days; format: organism-based; conditions: in vivo, 336 h, time 14 day
Method in brief: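 14-day pilot oral toxicology study in rats, 8 males and 8 females per dose level. Dosing once daily at 30, 100 and 200 mg/kg, with the reference drug at 200 mg/kg. Deaths counted over the 14 days; drug exposure (AUC) recorded in the high-dose groups.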

[12] = Microsomal stability in human liver microsomes assessed as clearance; format: ADME, Microsome; conditions: read-out: CLH
[13] = Cmax in Sprague-Dawley rat at 5 mg/kg,po; format: ADME, organism-based; parameters: dose 5 mg/kg, route po; conditions: in vivo
[14] = Oral bioavailability in Beagle dog at 2 mg/kg; format: ADME, organism-based, Canis lupus familiaris; conditions: in vivo
[15] = AUC (0 to last) in mouse at 6.25 mg/kg,po; format: ADME, organism-based; parameters: time 0 - last, dose 6.25 mg/kg, route po; conditions: in vivo
[16] = Half life in mouse at 1 mg/kg,iv; format: ADME, organism-based; conditions: in vivo
Method in brief: (§4)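 CD-1 mice. Single iv dose of 1 mg/kg. Clearance and half-life are derived from plasma concentration-time data.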

[17] = Oral bioavailability in mouse at 6.25 mg/kg; format: ADME, organism-based; conditions: in vivo
[18] = Cmax in Beagle dog at 2 mg/kg,po; format: ADME, organism-based, Canis lupus familiaris; parameters: dose 2 mg/kg, route po; conditions: in vivo
[19] = Ratio of drug concentration in Sprague-Dawley rat lung to plasma at 5 mg/kg,po measured after 96 hrs; format: ADME, organism-based; method in brief: as §3
Cytochrome P450 3A4 = Cytochrome P450 3A4 (Homo sapiens, UniProt P08684); test: Inhibition of CYP3A4 (unknown origin); format: ADME; method in brief: as §1
[20] = Volume of distribution at steady state in mouse at 1 mg/kg,iv; format: ADME, organism-based; conditions: in vivo, read-out: Vdss
Method in brief: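 PK in CD-1 mice at 1 mg/kg iv and 6.25 mg/kg po. Vd, CL and t1/2 taken from the iv arm; Cmax, AUC0-last and F% taken from the oral arm.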

[21] = Microsomal stability in mouse liver microsomes assessed as clearance; format: ADME, Microsome; conditions: read-out: CLH
[22] = Drug concentration in Sprague-Dawley rat plasma at 5 mg/kg,po measured after 96 hrs; format: ADME, organism-based; method in brief: as §3
[23] = Volume of distribution at steady state in Beagle dog at 0.5 mg/kg,iv; format: ADME, organism-based, Canis lupus familiaris; conditions: in vivo, read-out: Vdss
Method in brief: (§5)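 PK in SD rats (1 mg/kg iv, 5.0 mg/kg po) and Beagle dogs (0.5 mg/kg iv, 2.0 mg/kg po). Vd taken from the iv arm, alongside CL and t1/2. Cmax and AUC0-last taken from the oral arm; F% calculated.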

[24] = Toxicity in Beagle dog assessed as effect on electrocardiogram at 200 mg/kg,po; format: organism-based, Canis lupus familiaris; conditions: in vivo
Method in brief: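 14-day GLP toxicology study in Beagle dogs; oral dosing once daily at 200 mg/kg, given in parallel with the reference drug. ECG recorded daily to detect qualitative changes and QTc interval prolongation.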

[25] = Drug concentration in CD-1 mouse lung at 6.25 mg/kg,po measured after 96 hrs; format: ADME, organism-based; conditions: read-out: Ct; method in brief: as §3
[26] = Half life in Beagle dog at 0.5 mg/kg,iv; format: ADME, organism-based, Canis lupus familiaris; conditions: in vivo; method in brief: as §2
[27] = tested on: Mycobacterium tuberculosis; test: Antimycobacterial activity against Mycobacterium tuberculosis H37Rv assessed as mycobacterial growth inhibition by microplate alamar blue assay; format: functional
Method in brief: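 M. tuberculosis H37Rv under normoxic conditions, microplate alamar blue assay (MABA) following Cho et al. Read-out is MIC.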

[28] = AUC in Sprague-Dawley rat at 200 mg/kg,po measured after 14 days; format: ADME, organism-based; parameters: dose 200 mg/kg, time 14 day, route po; conditions: in vivo
Method in brief: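 14-day pilot toxicology study in rats, 8 males and 8 females per dose level. Daily oral dosing, with 200 mg/kg as the high dose. Drug exposure is reported as AUC in µM·h.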

[29] = Cytotoxicity against African green monkey Vero cells; format: toxicity, cell-based; conditions: chlorocebus sabaeus
[30] = Microsomal stability in rat liver microsomes assessed as clearance; format: ADME, Microsome; conditions: read-out: CLH
[31] = Ratio of drug concentration in CD-1 mouse lung to plasma at 6.25 mg/kg,po measured after 96 hrs; format: ADME, organism-based; method in brief: as §3
[32] = Cytotoxicity against human HeLa cells; format: toxicity, cell-based
[33] = Clearance in mouse at 1 mg/kg,iv; format: ADME, organism-based; conditions: in vivo; method in brief: as §4
Cytochrome P450 2D6 = Cytochrome P450 2D6 (Homo sapiens, UniProt P10635); test: Inhibition of CYP2D6 (unknown origin); format: ADME; method in brief: as §1
[34] = Plasma protein binding in human assessed as bound fraction; format: ADME, cell-free; conditions: read-out: PPB
[35] = Apparent permeability across apical side to basolateral side in dog MDCK cells; format: ADME, cell-based, Canis lupus familiaris
[36] = Plasma protein binding in rat assessed as bound fraction; format: ADME, cell-free; conditions: read-out: PPB
[37] = Half life in Sprague-Dawley rat at 1 mg/kg,iv; format: ADME, organism-based; conditions: in vivo
Method in brief: (§6)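 SD rats. Single iv dose of 1 mg/kg. Clearance and half-life are derived from plasma concentration-time data.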

Cytochrome P450 1A2 = molecular target: T1, Cytochrome P450 1A2 (Homo sapiens, UniProt P05177); test: Inhibition of CYP1A2 (unknown origin); format: ADME; method in brief: as §1
T1 sequence (P05177 whole entry): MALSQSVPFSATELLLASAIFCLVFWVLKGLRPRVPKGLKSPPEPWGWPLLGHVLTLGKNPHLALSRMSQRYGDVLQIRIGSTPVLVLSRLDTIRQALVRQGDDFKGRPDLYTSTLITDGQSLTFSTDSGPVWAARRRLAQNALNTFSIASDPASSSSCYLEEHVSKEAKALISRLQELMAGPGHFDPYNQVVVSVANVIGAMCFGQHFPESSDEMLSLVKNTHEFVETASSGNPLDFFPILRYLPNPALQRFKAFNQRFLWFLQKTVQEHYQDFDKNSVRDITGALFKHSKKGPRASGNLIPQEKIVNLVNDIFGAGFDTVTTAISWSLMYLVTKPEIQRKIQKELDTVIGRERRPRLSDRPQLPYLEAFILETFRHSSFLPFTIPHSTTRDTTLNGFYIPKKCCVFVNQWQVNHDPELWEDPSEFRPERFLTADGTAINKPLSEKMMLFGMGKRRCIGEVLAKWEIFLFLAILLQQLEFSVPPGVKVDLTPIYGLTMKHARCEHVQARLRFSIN

[38] = Clearance in Sprague-Dawley rat at 1 mg/kg,iv; format: ADME, organism-based; conditions: in vivo; method in brief: as §6
[39] = Volume of distribution at steady state in Sprague-Dawley rat at 1 mg/kg,iv; format: ADME, organism-based; conditions: in vivo, read-out: Vdss; method in brief: as §5
[40] = Drug concentration in CD-1 mouse plasma at 6.25 mg/kg,po measured after 96 hrs; format: ADME, organism-based; method in brief: as §3
[41] = Oral bioavailability in Sprague-Dawley rat at 5 mg/kg; format: ADME, organism-based; conditions: in vivo

Voltage-gated inwardly rectifying potassium channel KCNH2, sequence (Q12809 whole entry): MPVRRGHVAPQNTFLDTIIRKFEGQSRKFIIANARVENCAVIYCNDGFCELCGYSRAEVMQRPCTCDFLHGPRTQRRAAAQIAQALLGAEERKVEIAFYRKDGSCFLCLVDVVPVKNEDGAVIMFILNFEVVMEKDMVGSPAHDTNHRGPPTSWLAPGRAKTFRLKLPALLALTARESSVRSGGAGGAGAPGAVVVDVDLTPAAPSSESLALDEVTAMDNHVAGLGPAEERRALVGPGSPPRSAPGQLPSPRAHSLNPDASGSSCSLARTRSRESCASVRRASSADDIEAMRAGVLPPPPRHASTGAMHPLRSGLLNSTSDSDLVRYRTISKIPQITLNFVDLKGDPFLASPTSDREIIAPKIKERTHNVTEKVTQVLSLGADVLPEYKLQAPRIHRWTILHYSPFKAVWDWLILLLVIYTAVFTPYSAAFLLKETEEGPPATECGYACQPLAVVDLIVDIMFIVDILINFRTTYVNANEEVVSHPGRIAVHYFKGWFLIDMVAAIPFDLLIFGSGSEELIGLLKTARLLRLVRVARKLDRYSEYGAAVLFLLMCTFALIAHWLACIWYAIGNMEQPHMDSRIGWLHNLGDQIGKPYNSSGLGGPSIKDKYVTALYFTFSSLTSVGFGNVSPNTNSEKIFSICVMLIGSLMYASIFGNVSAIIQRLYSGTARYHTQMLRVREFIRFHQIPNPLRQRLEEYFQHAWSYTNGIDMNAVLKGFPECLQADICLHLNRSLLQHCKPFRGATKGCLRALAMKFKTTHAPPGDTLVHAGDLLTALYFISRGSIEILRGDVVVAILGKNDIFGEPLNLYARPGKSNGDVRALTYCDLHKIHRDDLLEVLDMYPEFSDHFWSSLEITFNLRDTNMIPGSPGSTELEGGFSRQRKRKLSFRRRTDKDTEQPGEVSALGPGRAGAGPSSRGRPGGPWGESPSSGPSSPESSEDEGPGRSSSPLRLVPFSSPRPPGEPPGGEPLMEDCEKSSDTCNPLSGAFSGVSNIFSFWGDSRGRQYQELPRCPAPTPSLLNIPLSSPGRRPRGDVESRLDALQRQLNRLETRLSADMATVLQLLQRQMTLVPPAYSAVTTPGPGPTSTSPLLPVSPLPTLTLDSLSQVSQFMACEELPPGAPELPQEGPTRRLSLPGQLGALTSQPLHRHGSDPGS
Cytochrome P450 2C19, sequence (P33261 whole entry, canonical isoform): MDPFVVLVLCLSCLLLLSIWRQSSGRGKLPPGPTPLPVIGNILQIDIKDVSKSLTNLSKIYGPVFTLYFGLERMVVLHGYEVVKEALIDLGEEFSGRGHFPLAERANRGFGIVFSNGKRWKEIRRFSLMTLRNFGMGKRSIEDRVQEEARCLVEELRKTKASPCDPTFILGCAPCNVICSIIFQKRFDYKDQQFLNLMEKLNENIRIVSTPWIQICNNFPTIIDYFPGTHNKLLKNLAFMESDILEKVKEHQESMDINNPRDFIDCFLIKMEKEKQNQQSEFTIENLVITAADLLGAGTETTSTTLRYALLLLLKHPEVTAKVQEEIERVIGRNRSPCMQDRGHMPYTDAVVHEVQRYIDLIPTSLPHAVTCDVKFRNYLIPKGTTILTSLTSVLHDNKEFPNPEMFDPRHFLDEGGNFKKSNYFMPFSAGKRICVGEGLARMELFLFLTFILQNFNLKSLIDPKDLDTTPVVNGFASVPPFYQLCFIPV
Cytochrome P450 2D6, sequence (P10635 whole entry): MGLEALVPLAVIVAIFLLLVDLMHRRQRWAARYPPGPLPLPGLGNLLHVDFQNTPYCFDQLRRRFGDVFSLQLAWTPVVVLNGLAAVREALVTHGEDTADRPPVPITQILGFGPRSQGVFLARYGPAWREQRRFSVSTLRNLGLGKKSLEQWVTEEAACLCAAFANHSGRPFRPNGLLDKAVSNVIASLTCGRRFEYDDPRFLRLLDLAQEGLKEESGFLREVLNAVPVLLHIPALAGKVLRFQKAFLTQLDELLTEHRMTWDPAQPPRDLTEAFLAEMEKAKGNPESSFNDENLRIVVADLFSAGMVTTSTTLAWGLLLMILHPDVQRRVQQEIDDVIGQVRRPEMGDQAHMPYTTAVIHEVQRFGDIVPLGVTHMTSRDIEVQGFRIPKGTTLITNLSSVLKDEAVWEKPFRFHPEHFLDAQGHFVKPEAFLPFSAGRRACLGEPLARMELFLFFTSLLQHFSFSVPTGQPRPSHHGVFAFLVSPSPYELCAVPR
Cytochrome P450 3A4, sequence (P08684 whole entry): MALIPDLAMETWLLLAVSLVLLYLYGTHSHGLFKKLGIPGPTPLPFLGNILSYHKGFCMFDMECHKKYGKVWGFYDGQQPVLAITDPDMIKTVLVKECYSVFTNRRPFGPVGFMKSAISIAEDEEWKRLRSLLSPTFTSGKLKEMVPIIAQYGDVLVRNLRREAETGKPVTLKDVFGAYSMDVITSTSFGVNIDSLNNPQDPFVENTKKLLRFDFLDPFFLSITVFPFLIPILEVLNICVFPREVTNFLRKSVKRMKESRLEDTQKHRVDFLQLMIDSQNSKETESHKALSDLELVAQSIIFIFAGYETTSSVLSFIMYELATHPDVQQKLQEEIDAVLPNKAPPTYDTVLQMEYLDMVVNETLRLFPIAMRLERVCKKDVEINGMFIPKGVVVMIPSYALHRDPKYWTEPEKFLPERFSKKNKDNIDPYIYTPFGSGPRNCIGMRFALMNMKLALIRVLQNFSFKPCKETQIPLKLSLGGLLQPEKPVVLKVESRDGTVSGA
Cytochrome P450 2C9, sequence (P11712 whole entry): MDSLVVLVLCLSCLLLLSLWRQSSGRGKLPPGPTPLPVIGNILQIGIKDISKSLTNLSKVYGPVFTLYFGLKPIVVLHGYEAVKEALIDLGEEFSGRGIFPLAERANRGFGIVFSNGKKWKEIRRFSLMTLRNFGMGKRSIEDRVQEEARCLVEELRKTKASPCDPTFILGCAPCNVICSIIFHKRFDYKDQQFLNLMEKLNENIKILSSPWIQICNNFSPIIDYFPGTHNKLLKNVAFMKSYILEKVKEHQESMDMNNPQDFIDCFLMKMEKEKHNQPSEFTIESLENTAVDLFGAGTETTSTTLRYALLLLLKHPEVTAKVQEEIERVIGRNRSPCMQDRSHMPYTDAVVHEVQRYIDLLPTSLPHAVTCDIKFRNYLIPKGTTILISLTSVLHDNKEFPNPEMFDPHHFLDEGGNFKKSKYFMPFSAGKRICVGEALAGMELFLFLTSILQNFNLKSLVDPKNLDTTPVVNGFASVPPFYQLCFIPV

SMILES: COc1nc(-c2ccc(Cl)cc2)ccc1[C@@H](c1ccccc1)[C@@](O)(CCN(C)C)c1cccc2ccccc12
- IC50 (Cytochrome P450 2C19): > 10 µM
- AUC(0-t) [1]: 8500 ng·h/mL
- MIC50 [2]: 0.083 µg/mL (≈ 0.155 µM)
- MIC90 [2]: 0.152 µg/mL (≈ 0.283 µM)
- IC50 [3]: > 30 µM
- AUC(0-t) [4]: 4080 ng·h/mL
- efflux ratio [5]: 2.54
- clearance [6]: 2.04 mL/min/kg
- concentration at 96 h [7]: 337 ng/g
- Cmax [8]: 503 ng/mL
- MIC [9]: 0.56 µg/mL (≈ 1.04 µM)
- Papp B→A [10]: 0.11 ×10⁻⁶ cm/s
- IC50 (Cytochrome P450 2C9): > 10 µM
- Activity [11]: Toxic
- microsomal CLint [12]: 39.4 µL/min/mg
- Cmax [13]: 328 ng/mL
- bioavailability [14]: 58.9%
- AUC(0-t) [15]: 10200 ng·h/mL
- half-life [16]: 46.3 h
- bioavailability [17]: 40.7%
- Cmax [18]: 390 ng/mL
- Kp at 96 h [19]: 71.1
- IC50 (Cytochrome P450 3A4): > 10 µM
- Vd [20]: 10.4 L/kg
- microsomal CLint [21]: 71.3 µL/min/mg
- concentration at 96 h [22]: 4.74 ng/mL
- Vd [23]: 6.04 L/kg
- Activity [24]: Non-Toxic
- concentration at 96 h [25]: 857 ng/g
- half-life [26]: 56.2 h
- MIC [27]: 0.08 µg/mL (≈ 0.149 µM)
- AUC at 336 h [28]: 248 µM·h
- CC50 [29]: > 50 µg/mL
- microsomal CLint [30]: 45.7 µL/min/mg
- Kp at 96 h [31]: 33.7
- CC50 [32]: > 64 µg/mL
- clearance [33]: 3.59 mL/min/kg
- IC50 (Cytochrome P450 2D6): > 10 µM
- fraction unbound [34]: < 0.01
- Papp A→B [35]: 0.04 ×10⁻⁶ cm/s
- fraction unbound [36]: < 0.01
- half-life [37]: 25.6 h
- IC50 (Cytochrome P450 1A2): > 10 µM
- clearance [38]: 8.25 mL/min/kg
- Vd [39]: 9.2 L/kg
- concentration at 96 h [40]: 25.4 ng/mL
- bioavailability [41]: 36.7%

From ChEMBL document CHEMBL5113423, “Discovery and preclinical profile of sudapyridine (WX-081), a novel anti-tuberculosis agent” (Bioorg Med Chem Lett, 2022)
